Calls of active or inactive are those of the source. The calls are words filed in the database; no cut-off is given here.
Key:
[1] = Antiproliferative activity against Rb-negative human MDA-MB-436 cells assessed as incorporation of [3H]thymidine into DNA after 72 hrs by beta-plate counting analysis; type: functional
[2] = test system: COLO 205; assay: Antiproliferative activity against Rb-positive human COLO205 cells assessed as incorporation of [14C]thymidine into DNA after 72 hrs by beta-plate counting analysis
[3] = Clearance in iv dosed rat; type: ADME, organism-based; conditions: in vivo
Procedure, shortened: (§1)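 Intravenous and oral (gavage, solution) PK in rat, dog and cynomolgus monkey. The rat vehicle for both routes was water/acetate/tween at pH 4, 96/3/1 (v/v/v). Dog and monkey iv doses used 40% PG aqueous solution at pH 2, and their oral doses used 20% captisol aqueous solution.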

[4] = molecular target: Cyclin-dependent kinase 4/cyclin D1 (Homo sapiens, UniProt P11802); assay: Inhibition of CDK4/cyclin D1 (unknown origin) using Rb as substrate after 60 mins by scintillation counting analysis in presence of [r-33P]ATP; type: protein-complex assay
[5] = Oral bioavailability in rat; type: ADME, organism-based; conditions: in vivo; procedure, shortened: as §1
[6] = molecular target: T1, Receptor-type tyrosine-protein kinase FLT3 (Homo sapiens, UniProt P36888); assay: Inhibition of GST-fused human FLT3 cytoplasmic domain (amino acids 564 to 993) using Ulight-JAK1 as substrate after 1 hr by TR-FRET assay
T1 sequence (P36888 whole entry): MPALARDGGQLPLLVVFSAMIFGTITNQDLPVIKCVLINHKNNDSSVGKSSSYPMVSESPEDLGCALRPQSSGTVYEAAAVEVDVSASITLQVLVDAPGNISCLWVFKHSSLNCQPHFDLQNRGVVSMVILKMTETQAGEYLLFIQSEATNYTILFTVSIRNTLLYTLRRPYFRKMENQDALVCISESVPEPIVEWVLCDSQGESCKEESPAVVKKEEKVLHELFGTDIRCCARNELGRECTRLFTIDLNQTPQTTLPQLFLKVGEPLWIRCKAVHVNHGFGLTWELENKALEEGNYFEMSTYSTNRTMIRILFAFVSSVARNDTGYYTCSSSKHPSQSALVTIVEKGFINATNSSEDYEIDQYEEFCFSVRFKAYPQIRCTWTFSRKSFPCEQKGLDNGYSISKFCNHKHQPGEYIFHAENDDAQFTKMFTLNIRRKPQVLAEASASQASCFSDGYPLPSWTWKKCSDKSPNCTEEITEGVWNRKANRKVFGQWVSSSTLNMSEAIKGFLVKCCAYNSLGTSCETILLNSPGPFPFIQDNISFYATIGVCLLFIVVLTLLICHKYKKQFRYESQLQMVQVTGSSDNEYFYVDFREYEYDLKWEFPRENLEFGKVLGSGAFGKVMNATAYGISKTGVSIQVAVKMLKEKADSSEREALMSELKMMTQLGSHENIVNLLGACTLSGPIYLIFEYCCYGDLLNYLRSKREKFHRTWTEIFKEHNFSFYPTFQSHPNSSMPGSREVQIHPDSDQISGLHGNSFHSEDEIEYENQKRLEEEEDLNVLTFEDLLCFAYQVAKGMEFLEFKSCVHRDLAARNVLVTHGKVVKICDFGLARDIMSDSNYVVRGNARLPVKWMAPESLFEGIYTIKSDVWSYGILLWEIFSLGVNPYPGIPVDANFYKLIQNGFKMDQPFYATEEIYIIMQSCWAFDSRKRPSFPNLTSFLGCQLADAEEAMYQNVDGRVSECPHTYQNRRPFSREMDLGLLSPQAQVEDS

[7] = test system: MOLM-13; assay: Antiproliferative activity against human MOLM13 cells harboring FLT3 ITD mutant assessed as incorporation of [3H]thymidine into DNA after 72 hrs by beta-plate counting analysis; type: functional, cell-based
[8] = test system: Mus musculus; assay: Toxicity in po dosed CrTac:NCR-Foxn1nu (NCR) nude mouse xenografted with human MOLM13 cells at dose that causing 100% tumor growth inhibition administered qd for 8 days; type: organism-based, MOLM-13; conditions: in vivo, 192 h
Procedure, shortened: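 Body weight tracked throughout the 8-day once-daily oral study in NCR nude mice carrying MOLM13 xenografts. Doses were 25, 50, 75 and 150 mg/kg, with a vehicle control.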

[9] = molecular target: Cyclin-dependent kinase 1/cyclin B1 (Homo sapiens, UniProt P06493); assay: Inhibition of CDK1/cyclin B (unknown origin) using histone H1 as substrate after 60 mins by scintillation counting analysis in presence of [r-33P]ATP; type: protein-complex assay
[10] = molecular target: Voltage-gated inwardly rectifying potassium channel KCNH2 (Homo sapiens, UniProt Q12809); assay: Binding affinity to human ERG
[11] = molecular target: Cytochrome P450 3A4 (Homo sapiens, UniProt P08684); assay: Inhibition of CYP3A4 (unknown origin); type: ADME
[12] = molecular target: CYP3A4 (Homo sapiens, UniProt P08684); assay: Inhibition of CYP3A4 (unknown origin) at 3 uM; type: ADME
[13] = molecular target: Receptor-type tyrosine-protein kinase FLT3 (Homo sapiens, UniProt P36888, ITD); assay: Inhibition of FLT3 ITD mutant in human MOLM13 cells assessed as inhibition of STAT5 phosphorylation at Tyr694 after 24 hrs; type: cell-based, MOLM-13
[14] = test system: Tumour; assay: Decrease in Rb phosphorylation at Ser780 in tumor of po dosed CrTac:NCR-Foxn1nu (NCR) nude mouse xenografted with human MOLM13 cells after 24 hrs; type: functional, organism-based; conditions: Neoplasm, MOLM-13
Procedure, shortened: (§2)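 MOLM13 tumor-bearing mice received a single oral dose of 50, 75 or 150 mg/kg. Tumors were harvested at 3, 6 and 24 h, and lysates were assayed for pSTAT5 and pRb. Unbound plasma levels were measured at the same time points. Results are mean ± SEM, n = 3 per group and n = 6 for vehicle.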

[15] = test system: Mus musculus; assay: Unbound Cmax in CrTac:NCR-Foxn1nu (NCR) nude mouse xenografted with human MOLM13 cells at 150 mg/kg, po; type: ADME, organism-based, MOLM-13; parameters: dose 150 mg/kg, route oral; conditions: in vivo
[16] = AUC in rat at 2 mg/kg, po; type: ADME, organism-based; parameters: dose 2 mg/kg, route oral; conditions: plasma
[17] = Drug uptake in CrTac:NCR-Foxn1nu (NCR) nude mouse at 150 mg/kg, po after 3 hrs; type: ADME, organism-based; parameters: dose 150 mg/kg, route oral; conditions: in vivo, read-out: Drug uptake
Procedure, shortened: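 Total plasma drug concentration in mouse PK studies, taken 3 h after a 150 mg/kg oral dose.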

[18] = Total Cmax in rat at 2 mg/kg, po; type: ADME, organism-based; parameters: dose 2 mg/kg, route oral; conditions: in vivo
[19] = species on record: Homo sapiens; assay: Selectivity ratio of IC50 for CDK1/cyclin B (unknown origin) to IC50 for CDK4/cyclin D1 (unknown origin)
[20] = test system: Tumour; assay: Decrease in STAT5 phosphorylation at Tyr694 in tumor of CrTac:NCR-Foxn1nu (NCR) nude mouse xenografted with human MOLM13 cells at 150 mg/kg, po after 3 hrs; type: functional, organism-based; parameters: dose 150 mg/kg; conditions: Neoplasm, MOLM-13; procedure, shortened: as §2
[21] = molecular target: Cyclin-dependent kinase 4 (Homo sapiens, UniProt P11802); assay: Inhibition of CDK4 in human MOLM13 cells assessed as inhibition of Rb phosphorylation at Ser780 after 24 hrs; type: cell-based, MOLM-13
Sequence of Cyclin-dependent kinase 4 (P11802 whole entry): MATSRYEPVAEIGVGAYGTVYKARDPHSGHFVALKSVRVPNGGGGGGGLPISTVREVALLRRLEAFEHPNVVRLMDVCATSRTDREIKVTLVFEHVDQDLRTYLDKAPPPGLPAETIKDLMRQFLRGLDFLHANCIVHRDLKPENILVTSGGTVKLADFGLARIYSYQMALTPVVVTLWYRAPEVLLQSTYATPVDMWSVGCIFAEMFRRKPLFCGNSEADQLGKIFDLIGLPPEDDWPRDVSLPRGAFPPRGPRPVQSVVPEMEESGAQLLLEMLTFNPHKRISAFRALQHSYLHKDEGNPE

Sequence of Cyclin-dependent kinase 1/cyclin B1 (P06493 whole entry): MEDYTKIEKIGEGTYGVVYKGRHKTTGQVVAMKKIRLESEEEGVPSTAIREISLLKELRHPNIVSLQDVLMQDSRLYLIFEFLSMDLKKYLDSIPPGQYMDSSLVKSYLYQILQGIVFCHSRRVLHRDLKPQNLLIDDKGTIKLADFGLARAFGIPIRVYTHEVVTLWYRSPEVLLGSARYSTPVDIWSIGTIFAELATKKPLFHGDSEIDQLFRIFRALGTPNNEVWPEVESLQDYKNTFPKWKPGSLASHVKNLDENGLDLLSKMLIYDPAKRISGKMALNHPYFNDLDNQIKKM
Sequence of Cyclin-dependent kinase 1/cyclin B1 (P14635 whole entry, further chain): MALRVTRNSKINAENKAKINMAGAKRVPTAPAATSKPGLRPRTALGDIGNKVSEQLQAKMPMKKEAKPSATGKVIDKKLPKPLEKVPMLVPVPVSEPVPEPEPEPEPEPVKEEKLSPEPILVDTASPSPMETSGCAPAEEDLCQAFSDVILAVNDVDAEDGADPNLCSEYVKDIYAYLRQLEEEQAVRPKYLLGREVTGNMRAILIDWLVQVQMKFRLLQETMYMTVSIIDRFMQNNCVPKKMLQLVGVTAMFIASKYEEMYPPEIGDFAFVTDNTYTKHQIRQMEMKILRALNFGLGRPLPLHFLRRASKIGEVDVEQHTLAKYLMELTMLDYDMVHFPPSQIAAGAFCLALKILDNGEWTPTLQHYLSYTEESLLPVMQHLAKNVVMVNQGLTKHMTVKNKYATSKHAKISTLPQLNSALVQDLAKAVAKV
Sequence of Cyclin-dependent kinase 4/cyclin D1 (P11802 whole entry): as the sequence (P11802 whole entry) above
Sequence of Cyclin-dependent kinase 4/cyclin D1 (P24385 whole entry, further chain): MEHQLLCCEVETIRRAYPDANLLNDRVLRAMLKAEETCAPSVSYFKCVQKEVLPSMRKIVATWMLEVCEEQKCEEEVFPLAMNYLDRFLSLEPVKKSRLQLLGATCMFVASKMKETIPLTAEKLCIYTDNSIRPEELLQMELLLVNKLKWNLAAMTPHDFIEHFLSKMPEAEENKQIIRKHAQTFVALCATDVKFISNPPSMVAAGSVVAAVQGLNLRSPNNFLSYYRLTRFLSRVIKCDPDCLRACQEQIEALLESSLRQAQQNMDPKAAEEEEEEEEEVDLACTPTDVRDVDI
Sequence of CYP3A4 (P08684 whole entry): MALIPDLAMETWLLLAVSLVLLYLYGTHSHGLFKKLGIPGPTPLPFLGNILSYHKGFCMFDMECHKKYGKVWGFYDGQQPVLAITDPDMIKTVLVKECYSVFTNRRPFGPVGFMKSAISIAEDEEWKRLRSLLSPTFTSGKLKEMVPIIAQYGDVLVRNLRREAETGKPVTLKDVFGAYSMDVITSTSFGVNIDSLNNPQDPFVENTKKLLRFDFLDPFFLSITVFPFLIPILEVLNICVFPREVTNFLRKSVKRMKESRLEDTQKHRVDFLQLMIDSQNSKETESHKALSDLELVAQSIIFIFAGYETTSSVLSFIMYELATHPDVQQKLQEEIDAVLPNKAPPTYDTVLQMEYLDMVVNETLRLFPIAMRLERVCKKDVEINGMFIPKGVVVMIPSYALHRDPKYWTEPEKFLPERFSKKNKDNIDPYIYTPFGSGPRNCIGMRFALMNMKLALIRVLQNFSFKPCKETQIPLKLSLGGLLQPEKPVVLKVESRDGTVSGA
Sequence of Cytochrome P450 3A4 (P08684 whole entry): as above
Sequence of Voltage-gated inwardly rectifying potassium channel KCNH2 (Q12809 whole entry): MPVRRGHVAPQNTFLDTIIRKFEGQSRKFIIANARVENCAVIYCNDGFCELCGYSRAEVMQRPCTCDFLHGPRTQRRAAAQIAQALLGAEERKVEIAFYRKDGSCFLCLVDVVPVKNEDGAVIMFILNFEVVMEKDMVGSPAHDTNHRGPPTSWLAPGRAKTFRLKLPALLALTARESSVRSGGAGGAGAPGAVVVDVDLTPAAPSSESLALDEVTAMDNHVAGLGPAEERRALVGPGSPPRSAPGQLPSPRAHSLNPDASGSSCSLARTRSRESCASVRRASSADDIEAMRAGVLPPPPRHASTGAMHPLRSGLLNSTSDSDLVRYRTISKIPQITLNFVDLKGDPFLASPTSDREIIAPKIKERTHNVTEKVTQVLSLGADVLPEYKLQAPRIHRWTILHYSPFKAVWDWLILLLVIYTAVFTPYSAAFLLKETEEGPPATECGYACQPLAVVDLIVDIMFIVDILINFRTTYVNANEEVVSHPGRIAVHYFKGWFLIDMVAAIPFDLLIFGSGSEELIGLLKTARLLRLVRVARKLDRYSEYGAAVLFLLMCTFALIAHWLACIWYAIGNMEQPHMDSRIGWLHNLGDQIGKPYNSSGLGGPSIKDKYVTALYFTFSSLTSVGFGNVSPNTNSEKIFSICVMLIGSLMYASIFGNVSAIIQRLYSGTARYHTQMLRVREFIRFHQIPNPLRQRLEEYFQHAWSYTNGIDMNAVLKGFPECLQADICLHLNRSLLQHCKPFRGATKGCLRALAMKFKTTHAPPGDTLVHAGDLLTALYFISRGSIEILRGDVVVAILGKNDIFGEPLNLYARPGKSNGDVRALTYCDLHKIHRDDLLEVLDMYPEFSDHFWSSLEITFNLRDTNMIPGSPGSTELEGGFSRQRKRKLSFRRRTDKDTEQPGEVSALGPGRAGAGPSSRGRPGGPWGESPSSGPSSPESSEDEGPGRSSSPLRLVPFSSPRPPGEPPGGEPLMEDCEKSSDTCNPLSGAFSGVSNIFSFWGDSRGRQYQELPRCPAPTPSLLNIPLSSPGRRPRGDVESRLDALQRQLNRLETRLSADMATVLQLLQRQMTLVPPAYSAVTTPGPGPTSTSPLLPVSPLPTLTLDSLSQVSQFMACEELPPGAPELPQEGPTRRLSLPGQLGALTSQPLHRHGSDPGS

`CN(C)C1CCN(c2ccc(Nc3ncc4c5ccncc5n([C@H]5CC[C@H](C)CC5)c4n3)nc2F)CC1` showed an IC50 [1] of 1470 nM, an IC50 [2] of 16 nM and a clearance [3] of 20 mL/min/kg. The IC50 [4] was 1 nM, the bioavailability [5] was 88% and the IC50 [6] was 0.6 nM. For the same molecule, the IC50 [7] was 13 nM, the Activity [8] was “Toxic” and the IC50 [9] was 2680 nM.
With `Clc1nccc2c3cnc(Nc4ccc(N5CCNCC5)cn4)nc3n(C3CCCC3)c12` the IC50 [10] was 2000 nM, the IC50 [1] was 2100 nM and the IC50 [2] was 63 nM. The clearance [3] was 28.3 mL/min/kg, the IC50 [4] was 4 nM and the IC50 [11] was > 10000 nM. The IC50 [6] was 5 nM, the IC50 [7] was 9 nM and the IC50 [9] was 3300 nM. For the same molecule, the inhibition at 3 µM [12] was < 10%.
For `CN(C)C1CCN(c2ccc(Nc3ncc4c5ccncc5n([C@H]5CC[C@H](C)CC5)c4n3)nn2)CC1`, the IC50 [1] was 2150 nM, the IC50 [2] was 11 nM and the clearance [3] was 10.2 mL/min/kg. The IC50 [13] was 52 nM, the IC50 [4] was 2 nM and the inhibition [14] was “Dose-dependent effect”. The fCmax [15] was 0.024 µM, the bioavailability [5] was 28% and the AUC [16] was 1.57 µM·h. For the same molecule, the concentration at 3 h [17] was 850 nM, the Cmax [18] was 130 nM and the IC50 [6] was 4 nM. For the same molecule, the IC50 [7] was 9 nM, the Ratio IC50 [19] was > 1000 and the IC50 [9] was 2200 nM. For the same molecule, the inhibition [20] was “inactive” and the IC50 [21] was 23 nM.
`COc1nc(Nc2ncc3c4ccncc4n([C@H]4CC[C@H](C)CC4)c3n2)ccc1N1CCC(N(C)C)CC1` showed an IC50 [1] of 1120 nM, an IC50 [2] of 54 nM and a clearance [3] of 9.17 mL/min/kg. For the same molecule, the IC50 [4] was 3 nM, the bioavailability [5] was 62% and the IC50 [6] was 0.2 nM. The IC50 [7] was 2 nM, the Activity [8] was “Toxic” and the IC50 [9] was 790 nM.
In the case of `C[C@@H](O)CN(C)C1CCN(c2ccc(Nc3ncc4c5ccncc5n([C@H]5CC[C@H](C)CC5)c4n3)nn2)CC1`, the IC50 [1] is reported as 910 nM, the IC50 [2] is reported as 9 nM and the clearance [3] is reported as 10 mL/min/kg. The bioavailability [5] was 46%, the AUC [16] was 3.24 µM·h and the Cmax [18] was 280 nM. For the same molecule, the IC50 [7] was 4 nM and the IC50 [9] was 1540 nM.
